This is an account of results in ChEMBL document CHEMBL3124817, “Design and synthesis of thiazole derivatives as potent FabH inhibitors with antibacterial activity” (Eur J Med Chem, 2014).

A word on the CC50: it is the concentration giving 50% cytotoxicity. Lower therefore signals greater toxicity to the cells. Broadly, the IC50 is the concentration needed to halve the response being measured. A word on the pIC50: it is the negative decadic logarithm of the IC50, by convention in mol/L. By MIC is commonly meant the least concentration at which growth counts as inhibited. Read a low MIC as a more susceptible organism.

Data set [1] can be described thus: Cytotoxicity against human macrophages after 24 hrs by MTT assay. The class given is cell-based, Macrophage. A digest of the protocol: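 Human macrophages in DMEM with 10% FBS and antimycotic, 1.8×10^4 cells/well. Compounds at 160, 40, 10, 2.5, 0.25 μg/mL in 10% DMSO, 24 h at 37 °C under 5% CO₂. Then MTT for 4 h, formazan dissolved in DMSO, absorbance difference 570/630 nm as viability. CC50 by curve fitting; untreated cells as negative control.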
Background: Tetrazolium dyes change colour on reduction, which living cells bring about.

A short description of data set [2]: Inhibition of Escherichia coli N-terminal His-tagged FabH expressed in Escherichia coli BL21(DE3) using holo-acyl carrier protein as substrate preincubated for 1 min followed by acetyl-CoA addition measured after 25 mins by liquid scintillation counting analysis. The procedure, abridged: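 His-tagged FabH purified by Ni–NTA. Reaction: 1 nM FabH, […], 20 mM sodium phosphate pH 7.0, 0.5 mM DTT, 0.25 mM MgCl₂, 1 min preincubation. Started with 25 μM acetyl-CoA plus 0.75 μCi [³H]acetyl-CoA for 25 min. Stopped with cold TCA, protein pellet counted by liquid scintillation. Inhibitors from DMSO stock, final DMSO ≤2%; IC50 determined.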

The next data set concerns Escherichia coli. Put plainly: Antibacterial activity against Escherichia coli ATCC 35218 after 24 hrs by MTT assay. In kind it is functional. Particulars: ATCC 35218, 24 h. The procedure, abridged:
(§1)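 Broth microdilution in sterile liquid MH medium; compounds from 1 mg/mL DMSO stock, serially diluted. Inoculum about 10^5 cfu/mL, 37 °C for 24 h. MIC read visually, then MTT (2 mg/mL in PBS pH 7.4) added for 4–5 h at room temperature. Dye extracted with acidified isopropanol for 12 h, OD at 550 nm.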

In a further data set the test system is Pseudomonas aeruginosa. Put plainly: Antibacterial activity against Pseudomonas aeruginosa ATCC 13525 after 24 hrs by MTT assay. Conditions: ATCC 13525, 24 h. The class given is functional. A digest of the protocol: as §1
Another data set relates to Bacillus spizizenii. The experiment in a line: Antibacterial activity against Bacillus subtilis ATCC 6633 after 24 hrs by MTT assay. In kind it is functional. Particulars: ATCC 6633, 24 h. The procedure, abridged: as §1
Another data set concerns Staphylococcus aureus. The experiment in a line: Antibacterial activity against Staphylococcus aureus ATCC 6538 after 24 hrs by MTT assay. In kind it is functional. Particulars: ATCC 6538, 24 h. The procedure, abridged:
as §1

The structures appear in SMILES notation. ≈ marks a conversion by molar mass, not a printed value.

`O=C(Cc1ccc(Cl)cc1)Nc1nc(-c2ccc(Br)cc2)cs1` showed a CC50 at 24 h in data set [1] of 286 µM. In data set [2], the IC50 worked out at 34.7 µM and the negative logarithm of the IC50 (pIC50) worked out at 4.46.
The like results for `O=C(Cc1ccc(Br)cc1)Nc1nc(-c2ccc(Br)cc2)cs1` were, in that order, 315 µM, 48.1 µM and 4.32.
As for `O=C(Cc1cccc(Cl)c1)Nc1nc(-c2ccc(Br)cc2)cs1`, in data set [1], the CC50 at 24 h was 194 µM. Further, in data set [2], half-maximal inhibition (IC50) was put at 9.3 µM and the pIC50 is recorded as 5.27. This compound also gave an MIC against Escherichia coli of 6.25 µg/mL (≈ 15.3 µM). In the data set with Pseudomonas aeruginosa, this compound had an MIC of 12.5 µg/mL (≈ 30.7 µM).
`O=C(Cc1cccc(Br)c1)Nc1nc(-c2ccc(Br)cc2)cs1`: the CC50 at 24 h in data set [1] amounted to 220 µM. Further, 5.8 µM corresponded to half-maximal inhibition in data set [2] (IC50). Also, in data set [2], the pIC50 came out at 5.01. Moreover, the MIC against Escherichia coli was 1.56 µg/mL (≈ 3.45 µM); against Bacillus spizizenii, 1.56 µg/mL (≈ 3.45 µM); against Pseudomonas aeruginosa, 3.13 µg/mL (≈ 6.92 µM).
In data set [1], `COc1cccc(CC(=O)Nc2nc(-c3ccc(Br)cc3)cs2)c1` displayed a 50% cytotoxic concentration (CC50) at 24 h of 192 µM. Also, in data set [2], the half-inhibitory concentration (IC50) is 6.6 µM. This compound also gave a pIC50 in data set [2] of 5.25. In addition, the MIC in the data set with Staphylococcus aureus amounted to 3.13 µg/mL (≈ 7.76 µM); with Escherichia coli, 12.5 µg/mL (≈ 31 µM); in the data set on Bacillus spizizenii, 6.25 µg/mL (≈ 15.5 µM); against Pseudomonas aeruginosa, 3.13 µg/mL (≈ 7.76 µM).
With `O=C(Nc1nc(-c2ccc(Br)cc2)cs1)c1ccccc1`, the IC50 in data set [2] is above 100 µM.
Take `O=C(Cc1cccc(Cl)c1)Nc1nc(-c2ccccc2)cs1`: it took 264 µM to reach half-maximal cytotoxicity in data set [1] (CC50 at 24 h). Moreover, in data set [2], the IC50 was determined as 12.3 µM and the pIC50 is listed as 4.91.
In data set [1], `O=C(Cc1cccc(Br)c1)Nc1nc(-c2ccccc2)cs1` returned a CC50 at 24 h of 257 µM. In data set [2], this compound registered a half-maximal inhibitory concentration (IC50) of 26.9 µM and a pIC50 of 4.57.
Turning to `COc1cccc(CC(=O)Nc2nc(-c3ccccc3)cs2)c1`, in the data set on Pseudomonas aeruginosa, the lowest concentration to inhibit growth (MIC) was 25 µg/mL (≈ 77.1 µM).
`O=C(Cc1ccc(F)cc1)Nc1nc(-c2ccc(Br)cc2)cs1` showed a 50% cytotoxic concentration (CC50) at 24 h in data set [1] of 264 µM. In data set [2], this compound returned an IC50 of 29.3 µM and a negative logarithm of the IC50 (pIC50) of 4.53.
In the same order, the values of `O=C(Cc1ccc(F)cc1)Nc1nc(-c2ccccc2)cs1` are 318 µM, 38.4 µM and 4.42.
The like results for `O=C(Cc1ccc(Cl)cc1)Nc1nc(-c2ccccc2)cs1` were, in that order, 357 µM, 41.8 µM and 4.38.
Regarding `CCOc1cccc(CC(=O)Nc2nc(-c3ccc(Br)cc3)cs2)c1`, the MIC in the data set with Staphylococcus aureus is above 100 µg/mL; in the data set on Escherichia coli, 50 µg/mL (≈ 120 µM); in the data set with Bacillus spizizenii, 50 µg/mL (≈ 120 µM); against Pseudomonas aeruginosa it was 25 µg/mL (≈ 59.9 µM).
Consider `CCOc1cccc(CC(=O)Nc2nc(-c3ccccc3)cs2)c1`, for which the MIC against Staphylococcus aureus is above 100 µg/mL; against Escherichia coli, 50 µg/mL (≈ 148 µM); against Bacillus spizizenii, above 100 µg/mL; against Pseudomonas aeruginosa it was 50 µg/mL (≈ 148 µM).
For `O=C(Nc1nc(-c2ccccc2)cs1)c1ccccc1`, the IC50 in data set [2] is above 100 µM.
The compound `CC1(C)S[C@@H]2[C@H](NC(=O)Cc3ccccc3)C(=O)N2[C@H]1C(=O)O` [PENICILLIN G] had a CC50 at 24 h in data set [1] of 229 µM. The midpoint of inhibition in data set [2], the IC50, lay at 4.9 µM.
